# Measurements from ChEMBL document CHEMBL4706580, “4-Amino-1,2,4-triazole-3-thione-derived Schiff bases as metallo-β-lactamase inhibitors” (Eur J Med Chem, 2020).
# Activity calls are given as the source filed them. The calls are words filed in the database; no cut-off is given here.
# Experiments:
# [1] = Inhibition of beta-lactamase VIM-2 (unknown origin) expressed in Escherichia coli LZ2310 assessed as potentiation of cefoxitin antibacterial activity by measuring cefoxitin induced diameter of inhibition zone at 240 uM incubated for 18 hrs by disk diffusion method (reference value: 14 mm)
# Procedure, shortened: (§1)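 Efflux-deficient E. coli LZ2310 (NorE, MdfA, AcrA knocked out) carrying pLB-II with the cloned MBL gene. Mueller-Hinton, CLSI disk diffusion; antibiotic disks (30 µg cefoxitin for VIM-2, 10 µg ampicillin for VIM-4, 30 µg ceftazidime for NDM-1/IMP-1) loaded with inhibitor in DMSO (≤15 µL). Zone diameter after 18 h, 35 ± 1 °C; DMSO and 220 µg EDTA controls. Triplicate.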
# [2] = Inhibition of beta-lactamase CphA (unknown origin) expressed in Escherichia coli BL21(DE3) using imipenem as substrate by measuring substrate hydrolysis by spectrophotometric analysis
# Procedure, shortened: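 Enzyme 0.2–0.8 nM in 15 mM cacodylate pH 6.5, no added zinc, pre-incubated 30 min at 21 °C with inhibitor (100 μM screen). Imipenem substrate added from 10 mM stock; hydrolysis at 300 nm, 30 °C. Residual activity vs three uninhibited samples; Ki (1–100 μM inhibitor) by Hanes linearization, competitive model. Triplicate.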
# [3] = Inhibition of beta-lactamase IMP-1 (unknown origin) expressed in Escherichia coli BL21(DE3) using imipenem as substrate by measuring substrate hydrolysis by spectrophotometric analysis
# Procedure, shortened: (§2)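 Purified enzyme (overproduced in E. coli BL21(DE3), pET-9a; ion-exchange and gel filtration), 1-70 nM final. Reporter substrate 150 μM imipenem, read at 300 nm, 30 °C, 50 mM HEPES pH 7.5. Single-point screen at 100 or 200 μM; Ki from v0/vi vs [I] (0.5–1,000 μM final) assuming competitive inhibition, or Dixon plot. Triplicate.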
# [4] = Inhibition of beta-lactamase VIM-2 (unknown origin) expressed in Escherichia coli XL-1 assessed as potentiation of cefoxitin antibacterial activity by measuring cefoxitin induced diameter of inhibition zone at 240 uM incubated for 18 hrs by disk diffusion method (reference value: 8 mm)
# Procedure, shortened: (§3)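 Wild-type efflux E. coli XL-1 Blue transformed with pLB-II-VIM-2. Mueller-Hinton disk diffusion per CLSI, 30 µg cefoxitin disks loaded with inhibitor dissolved in DMSO (≤15 µL). Growth-inhibition zone measured after 18 h at 35 ± 1 °C; DMSO negative and 220 µg EDTA positive controls. Triplicate.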
# [5] = Inhibition of beta-lactamase NDM1 (unknown origin) expressed in Escherichia coli BL21(DE3) using cefotaxime/nitrocefin as substrate by measuring substrate hydrolysis by spectrophotometric analysis
# Procedure, shortened: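 His-tagged enzyme from E. coli BL21(DE3) pET-15b, affinity-purified, 1-70 nM final. Reporter substrate 120 μM cefotaxime (260 nm) or 100 μM nitrocefin (482 nm), 30 °C, 50 mM HEPES pH 7.5. Inhibitor 0.5–1,000 μM final; competitive Ki from v0/vi vs [I] slope or Dixon plot. Triplicate.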
# [6] = Inhibition of beta-lactamase VIM2 (unknown origin) expressed in Escherichia coli BL21(DE3) using imipenem as substrate by measuring substrate hydrolysis by spectrophotometric analysis; procedure, shortened: as §2
# [7] = Inhibition of beta-lactamase VIM4 (unknown origin) expressed in Escherichia coli BL21(DE3) using imipenem as substrate by measuring substrate hydrolysis by spectrophotometric analysis; procedure, shortened: as §2
# [8] = Inhibition of beta-lactamase L1 (unknown origin) expressed in Escherichia coli BL21(DE3) using nitrocefin as substrate by measuring substrate hydrolysis preincubated for 30 mins by spectrophotometric analysis
# Procedure, shortened: (§4)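 Enzyme 0.2–0.8 nM in 25 mM HEPES pH 7.5 with 50 μM ZnCl2 final, pre-incubated 30 min at 21 °C with inhibitor (100 μM screen). Nitrocefin 100 μM final, read at 482 nm, 30 °C. Residual activity vs three uninhibited samples; Ki (1–100 μM inhibitor) from Hanes linearization, competitive model. Triplicate.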
# HeLa = assay: Cytotoxicity in human HeLa cells assessed as cell lysis upto 250 uM incubated for 72 hrs by membrane integrity assay; type: cell-based
# HUVEC = assay: Cytotoxicity in human HUVEC cells assessed as reduction in cell viability upto 100 uM incubated for 72 hrs by MTT assay; type: cell-based
# [9] = molecular target: Hydroxyacylglutathione hydrolase (Homo sapiens); assay: Inhibition of human Glyoxalase II expressed in Escherichia coli BL21 (DE3)
# [10] = Inhibition of beta-lactamase VIM-2 (unknown origin) expressed in Escherichia coli LZ2310 assessed as potentiation of cefoxitin antibacterial activity by measuring cefoxitin induced diameter of inhibition zone at 120 uM incubated for 18 hrs by disk diffusion method (reference value: 14 mm); procedure, shortened: as §1
# [11] = Inhibition of beta-lactamase VIM-2 (unknown origin) expressed in Escherichia coli LZ2310 assessed as potentiation of cefoxitin antibacterial activity by measuring cefoxitin induced diameter of inhibition zone at 40 uM incubated for 18 hrs by disk diffusion method (reference value: 14 mm); procedure, shortened: as §1
# [12] = Inhibition of beta-lactamase NDM-1 (unknown origin) expressed in Escherichia coli LZ2310 assessed as potentiation of ceftazidime antibacterial activity by measuring ceftazidime induced diameter of inhibition zone at 40 uM incubated for 18 hrs by disk diffusion method (reference value: 15 mm); procedure, shortened: as §1
# [13] = Inhibition of beta-lactamase IMP-1 (unknown origin) expressed in Escherichia coli LZ2310 assessed as potentiation of ceftazidime antibacterial activity by measuring ceftazidime induced diameter of inhibition zone at 40 uM incubated for 18 hrs by disk diffusion method (reference value: 9 mm); procedure, shortened: as §1
# Escherichia coli [14] = assay: Synergistic antibacterial activity against NDM-1 producing Escherichia coli assessed as MIC of imipenem at 32 ug/ml by broth microdilution method; type: functional; conditions: dose 32 µg/ml
# Escherichia coli [15] = assay: Synergistic antibacterial activity against NDM-1 producing Escherichia coli assessed as MIC of meropenem at 32 ug/ml by broth microdilution method; type: functional; conditions: dose 32 µg/ml
# Escherichia coli [16] = assay: Synergistic antibacterial activity against NDM-1 producing Escherichia coli assessed as MIC of ceftazidime at 32 ug/ml by broth microdilution method; type: functional; conditions: dose 32 µg/ml
# Escherichia coli [17] = assay: Synergistic antibacterial activity against NDM-1 producing Escherichia coli assessed ass MIC of ceftazidime/avibactam at 32 ug/ml by broth microdilution method; type: functional; conditions: dose 32 µg/ml
# Procedure, shortened: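 MIC of ceftazidime-avibactam (avibactam fixed at 4 µg/mL) by CLSI broth microdilution in Mueller-Hinton broth. Used the NDM-1-producing multidrug-resistant E. coli clinical isolate SI-001M at 5 × 10⁴ CFU/well, with and without inhibitor at a fixed 32 µg/ml. No colistin added. Triplicate determinations.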
# Escherichia coli [18] = assay: Antibacterial activity against NDM-1 producing Escherichia coli in presence of colistin by broth microdilution method.; type: functional
# [19] = Inhibition of beta-lactamase VIM-2 (unknown origin) expressed in Escherichia coli LZ2310 assessed as potentiation of cefoxitin antibacterial activity by measuring cefoxitin induced diameter of inhibition zone at 80 uM incubated for 18 hrs by disk diffusion method (reference value: 14 mm); procedure, shortened: as §1
# [20] = Inhibition of beta-lactamase NDM-1 (unknown origin) expressed in Escherichia coli LZ2310 assessed as potentiation of ceftazidime antibacterial activity by measuring ceftazidime induced diameter of inhibition zone at 80 uM incubated for 18 hrs by disk diffusion method (reference value: 15 mm); procedure, shortened: as §1
# [21] = Inhibition of beta-lactamase IMP-1 (unknown origin) expressed in Escherichia coli BL21(DE3) using imipenem as substrate by measuring substrate hydrolysis at 200 uM by spectrophotometric analysis; procedure, shortened: as §2
# [22] = Inhibition of beta-lactamase IMP-1 (unknown origin) expressed in Escherichia coli BL21(DE3) using imipenem as substrate by measuring substrate hydrolysis at 100 uM by spectrophotometric analysis; procedure, shortened: as §2
# [23] = Inhibition of beta-lactamase NDM1 (unknown origin) expressed in Escherichia coli BL21(DE3) using cefotaxime/nitrocefin as substrate by measuring substrate hydrolysis at 200 uM by spectrophotometric analysis
# [24] = Inhibition of beta-lactamase NDM1 (unknown origin) expressed in Escherichia coli BL21(DE3) using cefotaxime/nitrocefin as substrate by measuring substrate hydrolysis at 100 uM by spectrophotometric analysis
# [25] = Inhibition of beta-lactamase VIM2 (unknown origin) expressed in Escherichia coli BL21(DE3) using imipenem as substrate by measuring substrate hydrolysis at 100 uM by spectrophotometric analysis; procedure, shortened: as §2
# [26] = Inhibition of beta-lactamase VIM4 (unknown origin) expressed in Escherichia coli BL21(DE3) using imipenem as substrate by measuring substrate hydrolysis at 100 uM by spectrophotometric analysis; procedure, shortened: as §2
# [27] = Inhibition of beta-lactamase L1 (unknown origin) expressed in Escherichia coli BL21(DE3) using nitrocefin as substrate by measuring substrate hydrolysis at 100 uM preincubated for 30 mins by spectrophotometric analysis; procedure, shortened: as §4
# [28] = Inhibition of beta-lactamase IMP-1 (unknown origin) expressed in Escherichia coli LZ2310 assessed as potentiation of ceftazidime antibacterial activity by measuring ceftazidime induced diameter of inhibition zone at 80 uM incubated for 18 hrs by disk diffusion method (reference value: 9 mm); procedure, shortened: as §1
# [29] = Inhibition of beta-lactamase L1 (unknown origin) expressed in Escherichia coli BL21(DE3) using nitrocefin as substrate by measuring substrate hydrolysis at 200 uM preincubated for 30 mins by spectrophotometric analysis
# [30] = Inhibition of beta-lactamase VIM4 (unknown origin) expressed in Escherichia coli BL21(DE3) using imipenem as substrate by measuring substrate hydrolysis at 200 uM by spectrophotometric analysis; procedure, shortened: as §2
# [31] = Inhibition of beta-lactamase VIM2 (unknown origin) expressed in Escherichia coli BL21(DE3) using imipenem as substrate by measuring substrate hydrolysis at 200 uM by spectrophotometric analysis; procedure, shortened: as §2
# [32] = Inhibition of beta-lactamase VIM-2 (unknown origin) expressed in Escherichia coli LZ2310 assessed as potentiation of cefoxitin antibacterial activity by measuring cefoxitin induced diameter of inhibition zone at 320 uM incubated for 18 hrs by disk diffusion method (reference value: 14 mm); procedure, shortened: as §1
# [33] = Inhibition of beta-lactamase NDM-1 (unknown origin) expressed in Escherichia coli LZ2310 assessed as potentiation of ceftazidime antibacterial activity by measuring ceftazidime induced diameter of inhibition zone at 320 uM incubated for 18 hrs by disk diffusion method (reference value: 15 mm); procedure, shortened: as §1
# [34] = Inhibition of beta-lactamase VIM-2 (unknown origin) expressed in Escherichia coli XL-1 assessed as potentiation of cefoxitin antibacterial activity by measuring cefoxitin induced diameter of inhibition zone at 320 uM incubated for 18 hrs by disk diffusion method (reference value: 8 mm); procedure, shortened: as §3
# [35] = Inhibition of beta-lactamase IMP-1 (unknown origin) expressed in Escherichia coli LZ2310 assessed as potentiation of ceftazidime antibacterial activity by measuring ceftazidime induced diameter of inhibition zone at 320 uM incubated for 18 hrs by disk diffusion method (reference value: 9 mm); procedure, shortened: as §1
# [36] = Inhibition of beta-lactamase VIM-2 (unknown origin) expressed in Escherichia coli XL-1 assessed as potentiation of cefoxitin antibacterial activity by measuring cefoxitin induced diameter of inhibition zone at 120 uM incubated for 18 hrs by disk diffusion method (reference value: 8 mm); procedure, shortened: as §3
Compound,inhibition [23],inhibition [24],inhibition [25],inhibition [26],inhibition [27],inhibition zone (IZ) [28] [mm],inhibition [31],Ki [2] [µM],Ki [3] [µM],Ki [5] [µM],Ki [6] [µM],Ki [7] [µM],Ki [8] [µM],also measured
Cc1ccccc1-c1n[nH]c(=S)n1/N=C/c1ccccc1C(=O)O,,,,,,,,120,58,110,3,1.6,40,inhibition zone (IZ) [1]: 20 mm; inhibition zone (IZ) [4]: 9 mm; Activity (HeLa): Non-Toxic; Activity (HUVEC): Non-Toxic; IC50 [9]: 25.8 µM
O=C(O)c1ccccc1/C=N/n1c(Cc2ccc3ccccc3c2)n[nH]c1=S,,,,,,,,15,34.4,1.7,2.4,5,0.5,inhibition zone (IZ) [10]: 16 mm; inhibition zone (IZ) [11]: 14 mm; inhibition zone (IZ) [12]: 15 mm; inhibition zone (IZ) [13]: 9 mm; MIC (Escherichia coli [14]): 8 µg/mL; MIC (Escherichia coli [15]): 64 µg/mL; MIC (Escherichia coli [16]): > 256 µg/mL; MIC (Escherichia coli [17]): > 256 µg/mL; MIC (Escherichia coli [18]): > 256 µg/mL; IC50 [9]: 30 µM
O=C(O)c1ccccc1/C=N/n1c(-c2ccc(-c3ccccc3)cc2)n[nH]c1=S,,,,,,,,,32.4,1.3,2.5,4,0.9,inhibition zone (IZ) [19]: 15 mm; inhibition zone (IZ) [20]: 15 mm; MIC (Escherichia coli [14]): 8 µg/mL; MIC (Escherichia coli [15]): 32 µg/mL; MIC (Escherichia coli [16]): > 256 µg/mL; MIC (Escherichia coli [17]): > 256 µg/mL; MIC (Escherichia coli [18]): > 256 µg/mL
O=C(O)c1ccccc1/C=N/n1c(-c2cccc(Cl)c2)n[nH]c1=S,,,inactive,,60%,,inactive,,58,7.5,,2,,inhibition zone (IZ) [32]: 14 mm; inhibition zone (IZ) [33]: 15 mm; inhibition zone (IZ) [34]: 8 mm; inhibition zone (IZ) [35]: 9 mm
S=c1[nH]nc(-c2cc3ccccc3[nH]2)n1/N=C/c1ccc(OCc2ccccc2)cc1,inactive,inactive,inactive,inactive,inactive,9,inactive,,,,,,,inhibition [21]: 60%; inhibition [29]: inactive; inhibition [30]: inactive
Oc1ccc(/C=N/n2c(-c3cccc(C(F)(F)F)c3)n[nH]c2=S)c(O)c1,,,53%,,15%,,,,66.2,32.5,,3.5,,inhibition zone (IZ) [36]: 12 mm

# Second part, led by results:
inhibition [23],inhibition [24],inhibition [25],inhibition [26],inhibition [27],inhibition zone (IZ) [28] [mm],inhibition [31],Compound,Ki [2] [µM],Ki [3] [µM],Ki [5] [µM],Ki [6] [µM],Ki [7] [µM],Ki [8] [µM],also measured
inactive,inactive,inactive,inactive,inactive,9,inactive,S=c1[nH]nc(Cc2ccc3ccccc3c2)n1/N=C/c1ccc(OCc2ccccc2)cc1,,,,,,,inhibition [21]: inactive; inhibition [22]: inactive; inhibition [29]: inactive; inhibition [30]: inactive
inactive,inactive,inactive,44%,61%,13,inactive,Cc1ccccc1-c1n[nH]c(=S)n1/N=C/c1cc([N+](=O)[O-])ccc1O,3,11,,,,,inhibition zone (IZ) [13]: 9 mm
